Assay outcomes as filed in PubChem.
Diaph inh CS: inhibits diaphorase or chemically oxidizes, flagging diaphorase assay artifacts; diaphorase resazurin-to-resorufin fluorescence, NADH, 16 min; bacterial (C. kluyveri) enzyme, not human; inhibition, % at 20 µM; 190,000 tested, 0.69% active;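 active = primary screen inhibition at 20 µM above a set limit, cut at about 50% in these data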
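material = Clostridium kluyveri diaphorase enzyme | amount = 0.14 U/mL diaphorase, enzyme working solution | schedule = incubation 16 min, room temperature | detection = fluorescence of resorufin formed from resazurin, Ex 544/Em 590 nm | benchmarks = positive control minus NADH, DMSO neutral control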
WT yeast gro inh: growth inhibition of WT yeast, mitochondrial fusion screen; mitochondrial fusion phenotypic screen, WT strain; inhibition, % at 10 µM; 190,000 tested, 2.1% active; in the data active = inhibition above about 58%; tested in S. cerevisiae
Diaphorase act: counter-screen for diaphorase-based assays: diaphorase activators and chemical reducers. 190,000 tested, 0.005% active. activation factor at 20 µM. Diaphorase/resazurin coupled assay, resorufin fluorescence, 16 min; stronger effect = higher value; 1 = vehicle wells, 0 = NADH-free wells;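 active = diaphorase activity raised at least twofold by the compound at 20 µM; inactive = activation factor below 2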
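Test system: Clostridium kluyveri diaphorase, purified enzyme. Buffer or medium: 50 mM HEPES pH 7.4 buffer plus MgCl2 and Tween 20. Also added: 0.114 mM NADH and 0.1 mM resazurin, final amounts. Dosing: compound 20 µM once, DMSO 1%. Schedule: 16 min enzyme reaction, ambient temperature. Detection: fluorescence of resorufin, 544 nm excitation, 590 nm emission.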
L major viab: reduces viability of Leishmania major promastigotes; resazurin fluorescence viability; inhibition, % at 10 µM; 200,000 tested, 9% active; in the data active = inhibition above about 50%;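 also: promastigotes grown with compound for 44 hours at 28 °C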
ROMK primary: modulates human ROMK potassium channel activity; P48048; Tet-inducible ROMK, thallium flux fluorescence; actives lie on both sides; B-score at 10 µM; 130,000 tested, 2% active;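 active = signal ratio slope over the read window, or its plate-corrected B-score, at least 3 SD from the plate mean, either direction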;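 also: B-score of the F/F0 ratio slope over 7 to 12 s after thallium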
Target sequence (P48048 whole entry, looked up): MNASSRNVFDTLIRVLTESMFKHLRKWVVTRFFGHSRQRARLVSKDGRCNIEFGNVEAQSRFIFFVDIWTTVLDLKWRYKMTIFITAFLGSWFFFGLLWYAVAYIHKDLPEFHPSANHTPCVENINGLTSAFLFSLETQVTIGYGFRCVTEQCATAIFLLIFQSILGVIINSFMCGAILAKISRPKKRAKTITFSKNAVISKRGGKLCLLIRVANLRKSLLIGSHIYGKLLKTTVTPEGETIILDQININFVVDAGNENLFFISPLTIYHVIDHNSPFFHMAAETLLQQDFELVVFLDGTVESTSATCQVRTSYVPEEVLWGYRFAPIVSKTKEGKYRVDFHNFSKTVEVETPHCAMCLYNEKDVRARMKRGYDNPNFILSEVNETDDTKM
Cl transport mod: KCC2 (human) Cl- transport modulation; Q9H2X9; KCC2 cells, thallium flux FluoZin-2 fluorescence; B-score of Tl+ flux slope (higher = more flux/activation; lower = inhibition) at 10 µM; 190,000 tested, 2.2% active;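 active = thallium flux slope and its plate-corrected score both differing from the plate sample mean at a set confidence after two filtering rounds, in either direction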;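 also: slope of fluorescence scaled to starting intensity during 10 to 20 s after thallium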
A number is an active result; . = inactive; / = no result shown. Most compounds without a hit are left out; they make up all but 12% or so of the library.

SMILES	Diaph inh CS	WT yeast gro inh	Diaphorase act	L major viab	ROMK primary	Cl transport mod
C=CCNC(=O)C(=O)NCCOc1ccccc1Cl	.	.	.	.	/	.
COc1cc(OC)nc(-n2ncc(Br)c(Br)c2=O)n1	.	.	.	100	.	.
O=C(Cn1c2[n+](c3ccccc31)CC(O)CS2)c1ccccc1 (stereo not given)	.	.	.	.	/	/
CCn1cc(C(=O)NCCc2ccccc2)c(=O)c2cc(F)c(N3CCN(C)CC3)cc21	.	62	.	97	.	.
N=c1c(C(=O)NCc2ccco2)cc2c(=O)n3ccccc3nc2n1Cc1ccc(Cl)cc1	.	74	.	.	/	.
O=C(CCNc1ccc(F)c(Cl)c1)c1ccco1	.	.	.	96	.	/
COc1ccc(C2CC(c3ccc(F)cc3)n3nc(NC(=O)c4ccco4)nc3N2)cc1 (stereo not given)	/	/	/	/	/	.
CC(C)(C)c1ccc(C(=O)NC(=S)NNC(=O)c2cccs2)cc1	.	77	.	.	9.1	57
S=C(Nc1ccc(Cl)cc1)NC1CC2CCCC(C1)N2C1CC1 (stereo not given)	.	.	.	.	/	/
Cc1ccc(NC(=O)CSC(N)=O)cc1Cl	.	.	.	.	/	-3.5
OCCC1CN(Cc2cnc(-c3ccccc3)s2)CCN1C1CCCCC1 (stereo not given)	.	.	.	81	.	.
CC1=CCC2([N+](=O)[O-])CN(CC(=O)O)CC1([N+](=O)[O-])C2 (stereo not given)	.	.	.	.	.	.
COc1ccc(-c2csc(N3C(=O)C4C5c6ccccc6C(c6ccccc65)C4C3=O)n2)cc1 (stereo not given)	.	.	.	60.2	.	.
Cc1ccc(C(=O)C(OC(=O)CNC(=O)c2ccc(Cl)cc2)c2ccccc2)cc1 (stereo not given)	.	.	.	.	/	.
Cc1noc(C)c1COc1cccc(C(=O)NCCc2c[nH]c3ccccc23)c1	.	.	.	.	.	.
COC(=O)c1c(NC(=O)CN2CCC3(O)CCCCC3C2c2ccc(F)cc2)sc(C)c1C (stereo not given)	.	58.9	.	77.3	.	.
Cc1ccc(Sc2nc([N+](=O)[O-])nn2C)cc1	.	.	.	.	/	.
CCOC(=O)C(CC)/C(C)=N/NC(=O)c1ccc([N+](=O)[O-])cc1 (stereo not given)	.	.	.	.	/	.
Cc1ccc(NC(=O)CSc2nn(-c3ccccc3)c(=S)s2)cc1S(=O)(=O)N(C)C	.	.	.	77	/	.
Fc1ccccc1C1c2cccn2CCN1C(=S)Nc1cccc(Br)c1 (stereo not given)	.	59	.	.	.	.
c1coc(CNc2c3c(nc4ncnn24)CCC3)c1	.	.	.	.	.	.
COc1ccc(CCNC(=O)COC(=O)C23CC4CC(CC(Br)(C4)C2)C3)cc1	.	.	.	56	/	.
O=C(Nc1nnc(Cc2ccccc2)s1)c1ccco1	.	.	.	.	.	.
O=C(Nc1ccc2nc(-c3ccccc3)[nH]c2c1)c1ccco1	.	.	.	.	/	.
COc1cc(/C=C2\SC(=S)N(N(C)c3ccccc3)C2=O)ccc1O	/	/	/	/	/	.
SMILES	Diaph inh CS	WT yeast gro inh	Diaphorase act	L major viab	ROMK primary	Cl transport mod
CCCSc1oc(-c2ccco2)nc1S(=O)(=O)c1ccccc1	.	.	.	.	/	.
Cc1ccc(CCNC(=O)C2CCC(CNc3c(N4CCC(C)CC4)c(=O)c3=O)CC2)cc1 (stereo not given)	.	.	.	.	.	.
OC1CCN(C(=S)Nc2ccc(Oc3ccccc3)cc2)CC1	.	.	.	.	.	.
Cc1cc(Br)c2c(c1)/C(=C/C(=O)c1cccs1)C(=O)N2	.	.	.	100.3	.	.
O=S(=O)(c1cccs1)N1CCCc2ccccc21	.	.	.	.	/	/
O=C(NCCc1ccccc1)C1CCC(CNc2c(N3CCCCC3)c(=O)c2=O)CC1 (stereo not given)	.	.	.	.	.	.
CCCC(CCC)c1nc2ccncc2[nH]1	.	.	.	.	.	.
Clc1ccc(C(c2nnnn2C2CCCCC2)N(Cc2cccnc2)Cc2ccco2)cc1 (stereo not given)	.	70	.	100	/	.
O=[N+]([O-])c1cc(C(F)(F)F)ccc1NCCNC(=S)Nc1ccc(Cl)cc1	.	.	.	101	/	/
CN(Cc1ccccc1)C(=O)C1CCCN(Cc2ccc(Cl)cc2)C1 (stereo not given)	.	.	.	89	/	.
CCN(CC)CCCN(C(C)=O)c1nc(-c2cc(OC)ccc2OC)cs1	.	.	.	100	/	.
Nc1c(C(=O)NCc2ccco2)sc2nc3c(cc12)C(=O)CCC3	52.7	.	.	.	/	.
O=C(c1cccnc1)N1CCN(C/C=C/c2ccccc2)CC1	.	.	.	.	.	.
NC1=NC[C@@H](Cc2ccc(O)cc2)N1CCc1cccc(F)c1	/	/	/	/	/	.
O=C(NCc1ccc2c(c1)OCO2)C1CCCN1C(=O)Nc1cccc(Cl)c1 (stereo not given)	.	.	.	99	/	/
CCOc1ccc(C2C(C#N)=C(N)N(c3sc4c(c3C#N)CCCC4)C3=C2C(=O)CCC3)cc1 (stereo not given)	.	.	.	57.4	.	.
COc1ccccc1-c1ccc(SCc2cccc(C)c2)nn1	.	68	.	99	.	.
Cc1cccc(S(=O)(=O)c2c(C)cc(C)nc2Cl)c1	.	.	.	.	.	.
CC(C)CN1CCC(CN(C)Cc2nc(-c3cnccn3)no2)CC1	.	.	.	.	/	/
COc1cc(CN2CCN(c3cccc(Cl)c3)CC2)cc(OC)c1OC	.	.	.	88	.	.
O=S(=O)(Nc1nc2ccccc2nc1-[n+]1ccccc1)c1ccc(Cl)cc1	.	.	.	55.9	/	.
CC1CCC(NC(=O)Cn2c(=O)[nH]c3ccsc3c2=O)CC1 (stereo not given)	.	.	.	.	/	.
Cc1nnc(SCCN2CCOCC2)c2nn(-c3ccccc3F)c(C)c12	.	.	.	52.8	.	.
C=CCOc1ccc(CNc2ccc3[nH]c(=O)[nH]c3c2)cc1OC	94	.	.	.	.	.
O=C(CCc1ccccc1)NCCc1nc2ccccc2[nH]1	.	.	.	.	.	.
SMILES	Diaph inh CS	WT yeast gro inh	Diaphorase act	L major viab	ROMK primary	Cl transport mod
O=Cc1ccccc1OCc1nnsc1Cl	.	.	.	.	.	.
O=C(c1ccccc1F)N1CCC(N2CCCCCC2)CC1	.	.	.	73	.	.
COc1cc(CNC2CCCC2)cc(Cl)c1OCc1ccccc1Cl	.	.	.	100.2	/	/
CCn1nc(C)c(CN2CCCC(C(=O)c3cccc(OC(C)C)c3)C2)c1C (stereo not given)	/	.	/	86.2	.	.
CN(C)/C=C/C(=O)c1cnc(-c2ccccn2)s1	.	.	.	.	.	.
COc1cccc(-c2nnc(NC(=O)c3ccc(S(=O)(=O)N4CC(C)OC(C)C4)cc3)o2)c1 (stereo not given)	.	.	.	99	/	.
Cc1ccc(-c2nnc(CSc3nc(C(C)C)nc4sc(C)c(C)c34)o2)cc1	.	.	.	.	.	9.1
O=C(CCn1ccnc1)Nc1ccc2ccccc2c1	.	.	.	73.9	.	.
O=C(Nc1cccc(C(F)(F)F)c1)c1cc2c(=O)c3ccccc3oc2nc1C(F)(F)F	.	.	.	62	/	.
